Experimental data from ChEMBL document CHEMBL1125659, “Optical isomers of rocastine and close analogues: synthesis and H1 antihistaminic activity of its enantiomers and their structural relationship to the classical antihistamines” (J Med Chem, 1991).
pIC50: −log10 of the molar value.

Tests used:
[1] = test system: Cavia porcellus; experiment: Protection against histamine-induced lethality in guinea pig at 1 hr pretreatment time upon peroral administration.; type: functional; settings: po
Method in brief: (§1)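 Female English short-hair guinea pigs (250–500 g), fasted overnight, dosed orally by gavage at set times before intravenous histamine challenge (1.2 mg/kg). Survival at 24 h postchallenge scored as protection. Groups of 5–10 animals per treatment; ED50 by Litchfield–Wilcoxon or computer probit analysis.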

[2] = biological target: T1, Histamine H1 receptor (Cavia porcellus, UniProt P31389); experiment: Inhibition of [3H]mepyramine binding to the Histamine H1 receptor in guinea pig cortex; type: tissue-based
T1 sequence (P31389 whole entry): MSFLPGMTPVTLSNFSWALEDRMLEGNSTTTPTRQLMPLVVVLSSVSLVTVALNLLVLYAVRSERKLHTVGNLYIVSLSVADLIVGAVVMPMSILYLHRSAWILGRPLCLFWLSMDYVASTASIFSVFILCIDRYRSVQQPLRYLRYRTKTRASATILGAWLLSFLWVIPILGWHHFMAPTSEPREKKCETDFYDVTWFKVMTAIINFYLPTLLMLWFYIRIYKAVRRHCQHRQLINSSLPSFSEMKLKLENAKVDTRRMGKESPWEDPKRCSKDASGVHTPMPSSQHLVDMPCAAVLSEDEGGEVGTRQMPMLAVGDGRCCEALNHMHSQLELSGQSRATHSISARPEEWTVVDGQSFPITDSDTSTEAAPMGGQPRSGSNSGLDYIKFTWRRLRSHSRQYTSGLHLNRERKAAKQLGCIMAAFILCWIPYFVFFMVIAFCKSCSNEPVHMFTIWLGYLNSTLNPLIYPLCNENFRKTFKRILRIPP
Method in brief: (§2)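 Cerebral cortex from female Dunkin-Hartley guinea pigs (200–500 g) homogenized in cold 50 mM Na/K phosphate pH 7.5, washed by three 48000g 4 °C spins, used fresh same day. Six concentrations in triplicate; IC50 by linear/nonlinear curve fitting.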

[3] = test system: Cavia porcellus; experiment: Protection against histamine-induced lethality in guinea pig at 6 hr pretreatment time upon peroral administration.; type: functional; settings: po; method in brief: as §1
[4] = biological target: T1, Histamine H1 receptor; experiment: Inhibition of [3H]mepyramine binding to the histamine receptor in guinea pig cortex; type: tissue-based
Method in brief: as §2, with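 “day. [3H]mepyramine (15 nM stock, 23 Ci/mmol) incubated with membranes 20 min at 25 °C; filtration, scintillation counting.” for “day.”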

[5] = test system: Cavia porcellus; experiment: Protection against histamine-induced lethality in guinea pig at 24 hr pretreatment time upon peroral administration.; type: functional; settings: po; method in brief: as §1
[6] = test system: Cavia porcellus; experiment: Protection against histamine-induced lethality in guinea pig at 24 hr pretreatment time upon peroral administration; type: functional; settings: po; method in brief: as §1

Compound | ED50 [1] [mg/kg] | pIC50 [2] | ED50 [3] [mg/kg] | pIC50 [4] | ED50 [5] [mg/kg] | ED50 [6] [mg/kg]
CN1C[C@H](CCN2CCC2)Oc2ncc(Cl)cc2C1=S | 8.28 | 6.06 |  |  |  | 
CN(C)CC[C@H]1CN(C)C(=S)c2cccnc2O1 | 23 | 4.68 |  |  |  | 
CN(C)CCC(c1ccccn1)c1ccc(Cl)cn1 (configuration not stated) | 0.009 | 7.62 |  |  |  | 
CN(C)CC[C@H]1CN(C)C(=S)c2cc(Cl)cnc2O1 | 66.8 | 4.92 |  |  |  | 
CN(C)CC[C@@H]1CN(C)C(=S)c2cccnc2O1 | 0.07 |  | 2.96 | 7.52 |  | 
CN(C)CCC(c1ccc(Cl)cc1)c1ccccn1 (configuration not stated) [CHLORPHENIRAMINE] | 0.18 |  |  |  |  | 
CN1C[C@@H](CCN2CCC2)Oc2ncc(Cl)cc2C1=S | 0.0054 |  | 0.0078 | 9.59 | 0.21 | 
CN(C)CCC(c1ccc(Cl)cc1)c1ccc(Cl)cn1 (configuration not stated) | > 10 | 6.37 |  |  |  | 
CN(C)CC[C@@H]1CN(C)C(=S)c2cc(Cl)cnc2O1 | 0.013 |  | 0.15 | 8.72 |  | 58
